In ChEMBL document CHEMBL3244055, “Synthesis of mono- and bifunctional alpha-methylene lactone systems as potential tumor inhibitors” (1977):
Active and inactive are the calls of the source. The calls are words filed in the database; no cut-off is given here.

Legend:
CCRF-CEM [1] = experiment: Growth inhibition of human CCRF-CEM cells after 48 hrs by cell culture assay; type: functional; details: read-out: ID50 (the source's name)
Method in brief: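 CCRF-CEM human lymphoblastic leukemia cells, which lack cystathionase and need exogenous L-cysteine, grown in culture with test lactone; growth inhibition expressed as ID50 (M).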

CCRF-SLT = experiment: Growth inhibition of human CCRF-SLT cells in presence of cystathionine; type: functional, cell-based
Method in brief: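 Cystathionase-containing CCRF-SLT cell line, able to grow on cystathionine, cultured with test lactone in medium supplemented with cystathionine and, in parallel, without it; growth inhibition compared between the two media.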

CCRF-CEM [2] = experiment: Growth inhibition of human CCRF-CEM cells after 48 hrs by cell culture assay in presence of 1 x 10^-4 M L-cysteine; type: functional; details: read-out: ID50 (the source's name)

Row | SMILES | IC50 (CCRF-CEM [1]) | IC50 (CCRF-CEM [2]) | growth inhibition (GI) (CCRF-SLT)
1 | C=C1C(=O)OC(C)(C)C1C (stereo not drawn) | 21 µM |  | Active
2 | C=C1C(=O)OC[C@H]2[C@H]3CC[C@@H](C3)[C@@H]12 | 7 µM |  | 
3 | C=C1C(=O)OC[C@@]2(CC)CC[C@H]3C(=C)C(=O)O[C@@H]3[C@@H]12 |  | 0.034 µM | 
4 | C=C[C@]12CC[C@H]3C(=C)C(=O)O[C@@H]3[C@H]1C(=C)C(=O)OC2 |  | 0.034 µM | 
5 | C=C(C(=O)OC)[C@H]1CCC[C@H]2C(=C)C(=O)O[C@H]12 (relative stereo) | 2.1 µM |  | 
6 | C=C[C@]12CCCC[C@H]1C(=C)C(=O)OC2 (relative stereo) | 0.68 µM |  | 
7 | C=C[C@@]12COC(=O)C(=C)[C@@H]1[C@H]1OC(=O)C(=C)[C@@H]1[C@@H](O)C2 [VERNOLEPIN] |  | 0.43 µM | 

More lines, main results first:

Row | IC50 (CCRF-CEM [1]) | IC50 (CCRF-CEM [2]) | SMILES | growth inhibition (GI) (CCRF-SLT)
8 | 16 µM |  | C=C1C(=O)O[C@H]2CCC[C@@H]1C2 (relative stereo) | Active
9 | 15 µM |  | C=C1C(=O)O[C@@H]2CCC[C@@H](O)[C@H]12 (relative stereo) | Active
10 | 2.7 µM |  | C=C1C(=O)O[C@@H]2CC[C@@H](O)[C@H]12 (relative stereo) | 
